Experimental data: ChEMBL document CHEMBL1144887, “Indanylidenes. 1. Design and synthesis of (E)-2-(4,6-difluoro-1-indanylidene)acetamide, a potent, centrally acting muscle relaxant with antiinflammatory and analgesic activity” (J Med Chem, 2003)

How the values were obtained:
Mus musculus [1] = test: Effective dose required for muscle relaxation by intraperitoneal administration in mouse using Straub-tail (ST) assay; type: functional; conditions: ip
In short: (§1)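 Mouse morphine-induced Straub tail assay, scoring inhibition of sacro-coccygeus dorsalis contraction. Dosed ip or po, generally at a minimum of three doses with N = 6 animals per dose group.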

Mus musculus [2] = species on record: Mus musculus; test: Ratio of rotarod to Straub-tail activity, which indicates the dose exhibiting muscle relaxant activity versus that producing sedation.; type: functional
In short: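 Ratio of rotorod ED50 (po) to Straub tail ED50 (po), both measured in mice with oral dosing. Indicates separation between the muscle-relaxant dose and the sedating dose.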

Mus musculus [3] = test: Effective dose required for muscle relaxation by oral administration in mouse using Straub-tail (ST) assay.; type: functional; in short: as §1
Mus musculus [4] = test: Sedation caused by oral administration was estimated using rotarod (RR) assay.; type: functional
In short: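 Mouse rotorod test for sedation, oral dosing, generally at a minimum of three doses with N = 6 animals per dose group.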

Rattus norvegicus [5] = test: Percent inhibition for analgesic activity by trypsin-induced hyperalgesia assay at 20 mg/kg by oral administration in rats.; type: functional
In short: (§2)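 Rat trypsin-induced hyperalgesia (mild analgesia). Percent inhibition at a single oral dose of 20 mg/kg. Each compound tested two or three times; average variation approximately 5%.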

Rattus norvegicus [6] = test: Antiinflammatory activity in edema by Carrageenan pleurisy assay by oral administration; type: functional
In short: (§3)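 Rat carrageenan pleurisy, 3 h. Compounds given orally, with separate read-outs for pleural cell counts and edema. ED50 reported in mg/kg po. Each compound tested two or three times; average variation approximately 10%.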

Rattus norvegicus [7] = test: Antiinflammatory activity in cells using Carrageenan pleurisy assay by oral administration; type: functional; in short: as §3
Mus musculus [8] = test: (§4) Percent effect profile muscle relaxation at 100 mg/kg by intraperitoneal administration in mouse using Straub-tail (ST) assay; type: functional; conditions: ip
In short: (§5)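 Mouse morphine-induced Straub tail assay, scoring inhibition of sacro-coccygeus dorsalis contraction. Single ip dose of 100 mg/kg; percent effect reported. Compounds above 50% inhibition were then tested orally.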

Rattus norvegicus [9] = test: Effective dose required for analgesic activity by trypsin-induced hyperalgesia assay at 20 mg/kg by oral administration in rats; type: functional
In short: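 Rat trypsin-induced hyperalgesia (mild analgesia) with oral dosing. ED50 reported in mg/kg po. Each compound tested two or three times; average variation approximately 5%.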

Rattus norvegicus [10] = test: Antiinflammatory activity in edema by Carrageenan pleurisy assay by oral administration at 20 mg/kg.; type: functional
In short: (§6)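 Rat carrageenan pleurisy, 3 h. Single oral dose of 20 mg/kg, with separate read-outs for pleural cell counts and edema as percent inhibition. Each compound tested two or three times; average variation approximately 10%.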

Rattus norvegicus [11] = test: Antiinflammatory activity in cells by Carrageenan pleurisy assay by oral administration at 20 mg/kg.; type: functional; in short: as §6
Mus musculus [12] = test: as §4; type: functional; conditions: ip; in short: as §5; remark: listed apart in the source
Rattus norvegicus [13] = test: Effective dose required to produce analgesic activity in the trypsin hyperalgesia assay by oral administration
Mus musculus [14] = test: Evaluated for sedation in mice by loss of righting reflex up to a dose of 200 mg/kg by oral administration; No loss of righting reflex; type: functional, organism-based; set-up: dose 200 mg/kg
[15] = Effective dose required to produce analgesic activity in the phalanges algesia assay by oral administration; type: functional
Rattus norvegicus [16] = test: Antiinflammatory activity in cells by Carrageenan pleurisy assay by oral administration; type: functional; in short: as §3
Rattus norvegicus [17] = test: Effective dose required for muscle relaxation after oral administration in Wistar rats by pull-up test
Rattus norvegicus [18] = test: Effective dose required for sedation in Wistar rats evaluated by loss of righting reflex by oral administration; type: functional
In short: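 Sedation in Wistar rats scored as loss of righting reflex (ability to stay upright) after oral dosing. ED50 reported in mg/kg po.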

[19] = Effective dose required to produce analgesic activity in the adjuvant arthritis hyperalgesia assay by oral administration; type: functional
Mus musculus [20] = species on record: Mus musculus; test: Effective dose required to produce analgesic activity was measured by mouse hot plate assay; type: functional
Rattus norvegicus [21] = test: Percent inhibition for analgesic activity by trypsin-induced hyperalgesia assay at 20 mg/kg by oral administration in rats; type: functional; in short: as §2
[22] = biological target: T1, Amine oxidase [flavin-containing] A (Homo sapiens, UniProt P21397); test: Inhibitory concentration against Monoamine oxidase A (MAO-A)
T1 sequence (P21397 whole entry): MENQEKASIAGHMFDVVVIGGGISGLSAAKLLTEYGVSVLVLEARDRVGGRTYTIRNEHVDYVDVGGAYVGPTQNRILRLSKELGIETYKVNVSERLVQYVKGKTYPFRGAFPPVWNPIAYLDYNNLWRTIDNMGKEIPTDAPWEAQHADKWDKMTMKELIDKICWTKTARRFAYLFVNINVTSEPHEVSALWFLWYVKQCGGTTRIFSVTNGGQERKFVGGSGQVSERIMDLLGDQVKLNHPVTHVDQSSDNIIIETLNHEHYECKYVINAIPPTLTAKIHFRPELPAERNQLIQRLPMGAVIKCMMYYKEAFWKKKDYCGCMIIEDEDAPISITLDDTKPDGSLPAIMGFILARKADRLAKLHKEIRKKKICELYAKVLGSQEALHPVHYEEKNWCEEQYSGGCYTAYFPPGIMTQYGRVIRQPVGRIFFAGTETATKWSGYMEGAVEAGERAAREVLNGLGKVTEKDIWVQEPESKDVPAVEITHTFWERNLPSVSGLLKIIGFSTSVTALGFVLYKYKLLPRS

Rattus norvegicus [23] = test: Effective dose required for muscle relaxation after oral administration in Lewis rats by pull-up test
[24] = biological target: T2, Amine oxidase [flavin-containing] B (Homo sapiens, UniProt P27338); test: Inhibitory concentration against Monoamine oxidase B (MAO-B)
T2 sequence (P27338 whole entry): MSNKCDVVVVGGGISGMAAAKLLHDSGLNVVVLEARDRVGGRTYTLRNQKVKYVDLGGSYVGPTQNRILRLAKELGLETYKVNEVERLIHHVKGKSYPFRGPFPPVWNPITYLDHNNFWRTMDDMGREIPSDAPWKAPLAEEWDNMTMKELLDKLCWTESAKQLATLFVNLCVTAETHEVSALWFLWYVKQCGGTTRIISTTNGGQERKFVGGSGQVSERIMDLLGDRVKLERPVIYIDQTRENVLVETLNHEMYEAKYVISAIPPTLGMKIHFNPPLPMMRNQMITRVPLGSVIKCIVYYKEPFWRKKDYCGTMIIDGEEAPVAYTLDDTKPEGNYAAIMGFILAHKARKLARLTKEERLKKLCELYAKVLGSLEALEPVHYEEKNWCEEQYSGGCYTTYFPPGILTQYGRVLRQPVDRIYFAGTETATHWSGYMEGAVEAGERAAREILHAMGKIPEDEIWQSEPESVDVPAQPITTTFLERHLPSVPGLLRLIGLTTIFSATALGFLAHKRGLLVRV

Rattus norvegicus [25] = test: Antiinflammatory activity in edema by Carrageenan pleurisy assay by oral administration at 20 mg/kg; type: functional; in short: as §6
Rattus norvegicus [26] = test: Antiinflammatory activity in cells by Carrageenan pleurisy assay by oral administration at 20 mg/kg; type: functional; in short: as §6
Rattus norvegicus [27] = test: Percent inhibition for analgesic activity by trypsin-induced hyperalgesia assay at 20 mg/kg by oral administration in rats; ND is no data.; type: functional; in short: as §2

| Compound | ED50 (Mus musculus [3]) [mg/kg] | ED50 (Rattus norvegicus [6]) [mg/kg] | ED50 (Rattus norvegicus [7]) [mg/kg] | inhibition in vivo at 100 mg/kg (Mus musculus [8]) [%] | ED50 (Rattus norvegicus [9]) [mg/kg] | inhibition in vivo at 100 mg/kg (Mus musculus [12]) [%] | other results |
| --- | --- | --- | --- | --- | --- | --- | --- |
| NC(=O)/C=C1/CCc2ccccc21 |  |  |  |  |  |  | ED50 (Mus musculus [1]): 44 mg/kg |
| C/C(=C\C(=O)NC1CC1)c1cccc(F)c1 | 122 |  |  |  |  |  | Ratio (Mus musculus [2]): 0.6; ED50 (Mus musculus [1]): 46 mg/kg; ED50 (Mus musculus [4]): 71 mg/kg |
| CN(C)C(=O)/C=C1\CCc2ccc(F)cc21 | > 100 | 12 | 16 | 100 | 5 |  | inhibition in vivo at 20 mg/kg (Rattus norvegicus [5]): 88% |
| CNC(=O)/C=C1\CCc2cc(F)c(F)cc21 | 96 | 11 | 18 | 100 | 9 |  | inhibition in vivo at 20 mg/kg (Rattus norvegicus [5]): 100% |
| O=C(/C=C1\CCc2ccccc21)NC1CC1 | 150 |  |  |  |  |  | Ratio (Mus musculus [2]): 1.6; ED50 (Mus musculus [1]): 71 mg/kg; ED50 (Mus musculus [4]): 235 mg/kg |
| NC(=O)/C=C1\CCc2c(F)cccc21 | > 100 |  |  |  | 13 | 63 | inhibition in vivo at 20 mg/kg (Rattus norvegicus [10]): 34%; inhibition in vivo at 20 mg/kg (Rattus norvegicus [5]): 68%; inhibition in vivo at 20 mg/kg (Rattus norvegicus [11]): 40% |
| NC(=O)/C=C1\CCc2c(F)cc(F)cc21 | 69 | 15 |  | 100 | 4 | 67 | ED50 (Rattus norvegicus [13]): 22 mg/kg; ED50 (Mus musculus [14]): No loss of righting reflex; ED50 [15]: 20 mg/kg; ED50 (Rattus norvegicus [16]): 19 mg/kg; ED50 (Rattus norvegicus [17]): 64 mg/kg; ED50 (Rattus norvegicus [18]): 200 mg/kg; ED50 (Mus musculus [4]): 138 mg/kg; ED50 [19]: 21 mg/kg; ED50 (Mus musculus [20]): 30 mg/kg; inhibition in vivo at 20 mg/kg (Rattus norvegicus [21]): 100%; IC50 [22]: 11 µM; ED50 (Rattus norvegicus [23]): 18 mg/kg; IC50 [24]: 200 nM |
| CNC(=O)/C=C1\CCc2c(F)cc(F)cc21 | 45 |  |  | 100 | 13 |  | inhibition in vivo at 20 mg/kg (Rattus norvegicus [21]): 65% |
| O=C(/C=C1\CCc2ccc(F)cc21)NCc1ccccc1 |  | 8 | 16 |  |  | 17 | inhibition in vivo at 20 mg/kg (Rattus norvegicus [21]): 8% |
| O=C(/C=C1\CCc2ccc(F)cc21)Nc1ccccc1 |  |  | 8 |  |  | 83 |  |
| O=C(/C=C1\CCc2c(F)cccc21)NC1CC1 | 126 |  |  | 100 |  |  | inhibition in vivo at 20 mg/kg (Rattus norvegicus [25]): 18%; inhibition in vivo at 20 mg/kg (Rattus norvegicus [26]): 29% |
| Cc1ccc2c(c1)/C(=C/C(N)=O)CC2 |  |  |  | 33 |  |  | inhibition in vivo at 20 mg/kg (Rattus norvegicus [27]): 14% |
